The subject of data set [1] is Tobacco mosaic virus. Briefly: Inhibition of TMV U1 replication in tobacco BY2 protoplast at 50 nM by local lesion assay using Chenopodium quinoa leaves. The format is functional, organism-based. The method in brief: (§1)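 TMV premixed with compound at a range of concentrations used to inoculate tobacco BY-2 protoplasts; virus multiplication then assayed by counting local lesions on the local lesion host Chenopodium quinoa.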

Data set [2] relates to Tobacco mosaic virus. As to the kind of experiment: Reduction of coat protein level in TMV U1 infected tobacco BY2 protoplast by ELISA. The format is functional, organism-based. The method in brief:
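BY-2 protoplasts inoculated with TMV pretreated with a range of compound concentrations; coat protein measured by ELISA, three repeats per concentration, mean ± SD.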

Data set [3] relates to Tobacco mosaic virus. As to the kind of experiment: Inhibition of coat protein sgRNA accumulation in TMV U1 infected Nicotiana tabacum cv K326 plant leaves at 50 nM by Northern blot. The format is functional, organism-based. The method in brief:
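N. tabacum cv. K326 leaves inoculated with TMV with or without 50 nM compound; inoculated and upper uninoculated leaves collected at 5 dpi. TRIzol total RNA probed with CP gene sequence by Northern blot, 28S rRNA as loading control.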

The subject of data set [4] is Sindbis virus. As to the kind of experiment: Antiviral activity against Sindbis virus XJ160 in BHK21 cells assessed as reduction of virus-induced cytopathic effect after 24 hrs. The format is functional, organism-based. The conditions noted are these: BHK-21. The method in brief: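 SINV XJ-160 (2 × 10⁵ pfu/ml, thrice plaque-purified) treated with compound for 15 min, adsorbed 1 h to BHK-21 cells at MOI 0.01 in quadruplicate; washed, fresh DMEM with 5% FBS added, cells kept at 37°C, 5% CO₂. Cytopathic morphology scored by light microscopy at 24 hpi.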
A general note: Protection from cytopathic effect is a common read-out in antiviral testing.

The nature of data set [5]: Growth inhibition of hamster BHK21 cells at 100 nM after 48 hrs. The conditions noted are these: bhk-21, 48 h, 0.1 µM. The format is cell-based, Mesocricetus auratus. The method in brief:
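BHK-21 cells mock-infected and incubated with 100 nM compound for 48 h; cell morphology and growth examined by light microscopy.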

In data set [6] the test system is Sindbis virus. Briefly: Decrease in 26S sgRNA level in Sindbis virus XJ160 infected BHK21 cells after 24 hrs postinfection. The format is functional, organism-based. The following applies: BHK-21.
For data set [7], the system named is Sindbis virus. Briefly: Reduction of Sindbis virus infection-induced mortality rate in newborn BALB/c mouse assessed as long term survivors at 50 mg/kg. The format is functional. The method in brief: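 Newborn BALB/c mice, 2–3 days old, ≈2 g, were inoculated intracerebrally with 20 μl medium holding 100 × LD50 SINV. Compound (20 μl, 5, 50 or 100 mg/kg BW) was mixed into the inoculum. There were 11 mice per group, counted at 3–7 days. Virus-alone and compound-alone controls were included.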

Data set [8] has as its system Sindbis virus. Briefly: Reduction of Sindbis virus infection-induced mortality rate in newborn BALB/c mouse assessed as survivors at 100 mg/kg administered 1 hr before infection after 7 days. The format is functional. The method in brief: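 Newborn BALB/c mice, 2–3 days old, ≈2 g, received 20 μl compound at 100 mg/kg BW 1 or 4 h before intracerebral inoculation with 20 μl containing 100 × LD50 SINV. There were 11 mice per group, with survivors counted at 3, 4, 5, 6 and 7 days.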

The next data set has as its system Hepatitis C virus. As to the kind of experiment: Antiviral activity against HCV in human H9 cells assessed as inhibition of virus-induced cytopathogenicity. The format is functional, organism-based, Hepacivirus hominis.
Another data set deals with Reovirus sp. As to the kind of experiment: Antiviral activity against Reovirus in CIK cells assessed as inhibition of virus-induced cytopathogenicity. The format is functional, organism-based. The method in brief:
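Cells seeded at 2 × 10⁵ per well 24 h before use (BHK-21 for GETV, H9 for HIV, CIK for Reovirus, 983A for adenovirus, Veto for measles virus). Infected at a dose giving 100% cytopathic effect at 3 dpi; virus premixed with compound at final 100, 50, 10, 3, 2, 1.5, 1, 0 nM. Infected and uninfected untreated controls on each plate.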

Data set [9] in a line: Selectivity index, ratio of CC50 for BHK21 cells to EC50 for Getah virus. The format is toxicity, cell-based, BHK-21. The conditions noted are these: hamster, read-out: Ratio CC50/EC50. The essentials: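 Getah virus was tested on BHK-21 cells seeded at 2 × 10⁵ per well 24 h before use, infected at a dose giving 100% CPE at 3 dpi. Compound was premixed with virus at final 100–0 nM. EC50 was taken as 50% inhibition of cytopathogenicity. Index = 50% cytotoxicity concentration/EC50.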

The test system of data set [10] is Tobacco mosaic virus. Briefly: Inhibition of TMV U1 multiplication in tobacco BY2 protoplast at 10 nM assessed as inhibition of local lesions on Chenopodium quinoa leaves by local lesion assay after 3 days postinfection. The format is functional. The following applies: U1, 72 h. The essentials: as §1
The subject of data set [11] is Tobacco mosaic virus. As to the kind of experiment: Inhibition of TMV U1 multiplication in tobacco BY2 protoplast at 30 nM assessed as inhibition of local lesions on Chenopodium quinoa leaves by local lesion assay after 3 days postinfection. The format is functional. The conditions noted are these: U1, 72 h. The essentials: as §1
The test system of data set [12] is Tobacco mosaic virus. As to the kind of experiment: Inhibition of TMV U1 multiplication in tobacco BY2 protoplast at 10 nM assessed as local lesion size on Chenopodium quinoa leaves by local lesion assay. The format is functional.
For data set [13], the system named is Tobacco mosaic virus. Briefly: Inhibition of TMV U1 multiplication in tobacco BY2 protoplast at 40 nM assessed as local lesion size on Chenopodium quinoa leaves by local lesion assay. The format is functional.
Data set [14] concerns Tobacco mosaic virus. As to the kind of experiment: Antiviral activity against TMV U1 infected Nicotiana tabacum cv K326 plant leaves assessed as inhibition of systemic virus infection. The format is functional, organism-based.

Active and inactive are the calls of the source. The rule behind the calls is not given here.

For orientation: EC50 means the concentration giving half of the maximal effect. One may read the inhibition as the share of the control response that was lost under treatment. As for `CO[C@@H]1C[C@H](O[C@H]2CC[C@@]3(C)C(=CC[C@H]4C(=O)OC5CO[C@]6(C)OC=C(CC[C@@H]43)[C@H]56)C2)O[C@H](C)[C@H]1O[C@H]1C[C@H](O)[C@H](O[C@@H]2C[C@@H](OC)[C@H](O[C@@H]3O[C@H](CO)[C@@H](O[C@@H]4O[C@H](CO)[C@@H](O)[C@H](O)[C@H]4O)[C@H](O)[C@H]3O)[C@@H](C)O2)[C@@H](C)O1` (stereo partly specified) [PANICULATUMOSIDE C], the outcome in the data set on Tobacco mosaic virus [1], with Tobacco mosaic virus [3], with Sindbis virus [6] and in the data set on Tobacco mosaic virus [14] was Active. The Activity entry with Tobacco mosaic virus [2] is “Dose-dependent effect”; in the data set on Sindbis virus [4], “Dose-dependent effect”; in [5], “Non-toxic”; in the data set with Sindbis virus [7], 54%; in the data set on Sindbis virus [8], 100%; in the data set on Tobacco mosaic virus [12], 2.4 mm. Moreover, the Activity in the data set on Tobacco mosaic virus [13] is on record as 1 mm. For the same molecule, the EC50 in the data set with Hepatitis C virus and in the data set on Reovirus sp. was over 25 µM each time. In [9], the selectivity ratio amounted to 16500. In the data set on Tobacco mosaic virus [10], the inhibition at 0.01 µM worked out at 19%. Also, in the data set with Tobacco mosaic virus [11], the inhibition at 0.03 µM worked out at 72%.

The record behind these values is ChEMBL document CHEMBL1156462, “Seco-pregnane steroids target the subgenomic RNA of alphavirus-like RNA viruses” (Proc Natl Acad Sci U S A, 2007).
